Measured values reported in ChEMBL document CHEMBL1134737, “Synthesis and purine receptor affinity of 6-oxopurine nucleosides and nucleotides containing (N)-methanocarba-pseudoribose rings” (Bioorg Med Chem Lett, 2001).
Active and inactive are the calls of the source. The calls are words filed in the database; no cut-off is given here.

What was measured:
Adenosine receptor A3 = biological target: T1, Adenosine receptor A3 (Homo sapiens, UniProt P0DMS8); assay: Displacement of [125I]AB-MECA from human Adenosine A3 receptor expressed in HEK293 cell membranes
T1 sequence (P0DMS8 whole entry): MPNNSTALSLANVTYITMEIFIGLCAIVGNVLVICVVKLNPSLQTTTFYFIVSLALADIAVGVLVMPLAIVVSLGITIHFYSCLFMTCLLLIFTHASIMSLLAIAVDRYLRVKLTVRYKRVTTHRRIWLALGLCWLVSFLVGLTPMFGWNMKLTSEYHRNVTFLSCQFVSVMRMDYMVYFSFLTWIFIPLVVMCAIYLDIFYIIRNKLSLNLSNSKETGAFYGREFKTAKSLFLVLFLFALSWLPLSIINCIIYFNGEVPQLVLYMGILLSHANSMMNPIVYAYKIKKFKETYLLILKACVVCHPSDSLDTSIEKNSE
Summary of the method: (§1)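 Membranes from HEK-293 cells expressing human A3 receptor; specific [125I]AB-MECA binding displaced by test ligands. Reported as Ki ± SEM or as % displacement, n = 3-5.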

HL-60 [1] = assay: Effect on calcium mobilization in HL-60 cells at the dose of 100 uM concentration; Inactive; format: functional, cell-based; details: Homo sapiens
[2] = biological target: T2, Adenosine receptor A3 (Homo sapiens) (UniProt P0DMS8); assay: Displacement of [125I]AB-MECA from human Adenosine A3 receptor expressed in HEK293 cell membranes at 100 uM; summary of the method: as §1
T2 sequence (whole entry): T1 sequence (P0DMS8 whole entry)

HL-60 [3] = assay: Effect on calcium mobilization in HL-60 cells at the dose of 100 uM concentration (1 uM UTP); format: functional, Homo sapiens
[4] = biological target: Adenosine receptor A2a (Rattus norvegicus) (UniProt P30543); assay: Displacement of [3H]-CGS- 21680 from A2A receptors in rat striatal membranes at 100 uM; format: cell membranes; details: Membrane
Summary of the method: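 Rat striatal membranes as A2A receptor source; displacement of specific [3H]CGS 21680 binding. Reported as Ki ± SEM or as % displacement, n = 3-6.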

[5] = biological target: T3, Adenosine receptor A1 (Rattus norvegicus) (UniProt P25099); assay: Displacement of [3H]R-PIA from Adenosine A1 receptor in rat brain membrane at 100 uM; format: cell membranes
T3 sequence (whole entry): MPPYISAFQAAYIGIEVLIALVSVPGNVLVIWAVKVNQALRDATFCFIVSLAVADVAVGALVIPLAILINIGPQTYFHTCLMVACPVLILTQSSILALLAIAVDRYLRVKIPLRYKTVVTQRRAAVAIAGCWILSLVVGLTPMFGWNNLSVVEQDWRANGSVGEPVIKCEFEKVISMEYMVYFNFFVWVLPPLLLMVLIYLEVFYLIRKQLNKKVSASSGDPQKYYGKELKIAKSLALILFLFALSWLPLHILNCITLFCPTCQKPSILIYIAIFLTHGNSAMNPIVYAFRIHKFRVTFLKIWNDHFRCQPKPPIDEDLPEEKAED

Adenosine receptor A1 = biological target: T4, Adenosine receptor A1 (Rattus norvegicus, UniProt P25099); assay: Displacement of [3H]R-PIA binding to Adenosine A1 receptor in rat brain membrane; format: cell membranes
T4 sequence (P25099 whole entry): T3 sequence (whole entry)

Chain of Adenosine receptor A2a (Rattus norvegicus) (P30543 whole entry): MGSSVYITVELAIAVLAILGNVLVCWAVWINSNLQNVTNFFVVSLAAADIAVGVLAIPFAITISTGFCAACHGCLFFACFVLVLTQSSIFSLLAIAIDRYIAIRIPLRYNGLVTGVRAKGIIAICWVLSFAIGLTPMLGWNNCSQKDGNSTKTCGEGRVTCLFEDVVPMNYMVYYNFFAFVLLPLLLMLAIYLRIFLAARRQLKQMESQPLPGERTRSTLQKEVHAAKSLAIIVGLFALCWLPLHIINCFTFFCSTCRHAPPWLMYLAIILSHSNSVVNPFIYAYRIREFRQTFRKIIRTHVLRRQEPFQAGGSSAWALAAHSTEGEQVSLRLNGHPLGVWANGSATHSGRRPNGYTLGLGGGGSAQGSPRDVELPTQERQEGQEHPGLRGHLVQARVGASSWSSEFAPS

SMILES: CNC(=O)[C@@]12C[C@@H]1[C@@H](n1cnc3c(=O)[nH]cnc31)[C@H](O)[C@@H]2O
- Ki (Adenosine receptor A3): 28.8 µM

SMILES: O=P(O)(OC[C@@]12C[C@@H]1[C@@H](n1cnc3c(O)ncnc31)[C@H](O)[C@@H]2O)OP(=O)(O)OC[C@@]12C[C@@H]1[C@@H](n1cnc3c(O)ncnc31)[C@H](O)[C@@H]2O
- Activity (HL-60 [1]): inactive
- Ki (Adenosine receptor A3): 21.6 µM

SMILES: Nc1nc(O)c2ncn([C@H]3[C@H](O)[C@H](O)[C@]4(COP(=O)(O)OP(=O)(O)OP(=O)(O)O)C[C@H]34)c2n1
- Displacement [2]: < 10%
- Activity (HL-60 [3]): 53%

SMILES: O=P(O)(O)OC[C@@]12C[C@@H]1[C@@H](n1cnc3c(O)ncnc31)[C@H](O)[C@@H]2O
- Activity (HL-60 [1]): inactive

SMILES: OC[C@@]12C[C@@H]1[C@@H](n1cnc3c(O)ncnc31)[C@H](O)[C@@H]2O
- Displacement [4]: < 10%
- Displacement [5]: < 10%

SMILES: Nc1nc(O)c2ncn([C@H]3[C@H](O)[C@H](O)[C@]4(CO)C[C@H]34)c2n1
- Displacement [4]: < 10%
- Displacement [5]: < 10%
- Ki (Adenosine receptor A3): 20.5 µM

SMILES: CNC(=O)[C@@]12C[C@@H]1[C@@H](n1cnc3c(O)ncnc31)[C@H](O)[C@@H]2O
- Displacement [4]: < 10%
- Displacement [5]: < 10%

SMILES: CCCCn1c(=O)c2c(ncn2[C@H]2[C@H](O)[C@H](O)[C@]3(CO)C[C@H]23)n(CCCC)c1=O
- Displacement [4]: < 10%
- Ki (Adenosine receptor A3): 4.35 µM
- Ki (Adenosine receptor A1): 2.97 µM

SMILES: CCCCn1c(=O)c2c(ncn2[C@H]2[C@H](O)[C@H](O)[C@]3(OP(=O)(O)OP(=O)(O)OP(=O)(O)O)C[C@H]23)n(CCCC)c1=O
- Displacement [2]: < 10%

SMILES: CCCCn1c(=O)c2c(ncn2[C@H]2[C@H](O)[C@H](O)[C@]3(C(=O)NC)C[C@H]23)n(CCCC)c1=O
- Displacement [4]: < 10%
- Ki (Adenosine receptor A3): 1.86 µM
- Ki (Adenosine receptor A1): 24.4 µM
